TRPC4 block: inhibitors of mouse TRPC4 channel, primary screen, Fluo4 calcium, HEK293 TRPC4beta/mu-opioid cells; Short transient receptor potential channel 4 (Mus musculus), Q9QUQ5; DAMGO-evoked Fluo4 calcium flux; hits give low values; B-score at 10 µM; actives 0.39% (n = 300,000); AID 2247, 2010;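 active = B-score over 3 SD under the library average, no early fluorescence shift, positive overall ratio signal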
Target sequence (Q9QUQ5 whole entry, looked up): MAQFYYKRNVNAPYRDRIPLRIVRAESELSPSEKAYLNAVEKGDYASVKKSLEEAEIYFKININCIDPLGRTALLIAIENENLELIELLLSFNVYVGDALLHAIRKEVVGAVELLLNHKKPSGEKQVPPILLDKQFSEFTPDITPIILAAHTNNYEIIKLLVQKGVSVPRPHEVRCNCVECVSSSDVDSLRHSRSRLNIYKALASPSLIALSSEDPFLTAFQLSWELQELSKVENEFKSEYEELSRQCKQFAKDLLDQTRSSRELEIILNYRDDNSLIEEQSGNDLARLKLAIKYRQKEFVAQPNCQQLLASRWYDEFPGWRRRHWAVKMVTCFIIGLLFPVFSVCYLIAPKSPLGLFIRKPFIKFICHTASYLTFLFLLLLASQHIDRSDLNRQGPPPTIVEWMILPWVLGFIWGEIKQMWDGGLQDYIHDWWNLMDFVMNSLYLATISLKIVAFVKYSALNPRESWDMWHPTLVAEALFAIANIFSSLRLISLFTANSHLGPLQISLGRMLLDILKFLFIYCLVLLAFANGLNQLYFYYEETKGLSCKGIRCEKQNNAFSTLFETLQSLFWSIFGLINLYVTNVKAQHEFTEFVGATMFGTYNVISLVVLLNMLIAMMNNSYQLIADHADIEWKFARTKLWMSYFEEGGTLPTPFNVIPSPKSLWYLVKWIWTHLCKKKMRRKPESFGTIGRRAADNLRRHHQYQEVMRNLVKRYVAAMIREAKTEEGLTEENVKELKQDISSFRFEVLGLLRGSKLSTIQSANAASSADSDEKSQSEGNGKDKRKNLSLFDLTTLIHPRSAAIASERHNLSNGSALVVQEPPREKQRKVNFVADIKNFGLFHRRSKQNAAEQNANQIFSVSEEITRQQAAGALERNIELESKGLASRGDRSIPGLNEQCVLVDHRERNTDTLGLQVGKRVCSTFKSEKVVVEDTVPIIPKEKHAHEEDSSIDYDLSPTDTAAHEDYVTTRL
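Material: HEK293 cells with stable TRPC4beta plus mu-opioid receptor expression / Probe or stimulus: DAMGO in two steps, submaximal then maximal / Compound: single concentration per test compound / Technique: kinetic Fluo4 fluorescence imaging of calcium influx / Read-out: per-well B score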
Pemphigus Ab inh: inhibitors of pemphigus antibody binding to DSG3, primary screen, biochemical, bead-based, flow cytometry, scFv-GFP; DSG3-coupled beads, scFv-anti-DSG3-GFP binding; hits give low values; binding (percent of control), % at 10 µM; actives 0.48% (n = 310,000); AID 588358, 2011;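 active = binding more than 3 SD below its plate's average and above zero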;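 note: hits lower antibody fragment binding to DSG3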
TRPC4 act: activators of mouse TRPC4 channel, primary screen, Fluo4 calcium, HEK293 TRPC4beta/mu-opioid cells | B-score at 10 µM | Fluo4 calcium fluorescence; hits give high values | AID 2237, 2010 | actives 0.49% (n = 310,000) | Short transient receptor potential channel 4 (Mus musculus), Q9QUQ5;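 active = B-score above 5 SD of library B-scores, and initial fluorescence ratio not above library mean plus 5 SD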;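 note: positive B-score marks a calcium rise read as TRPC4 activation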
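Assay system – TRPC4beta and mu-opioid receptor HEK293 stable cells · Measured by – Fluo4 fluorescence, kinetic · Schedule – dye loading 45 min room temperature, 110 s kinetic read · Read-out – B-scored integrated calcium fluorescence ratio · Controls – buffer and maximal DAMGO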
TRPC6 activator: mouse TRPC6 channel activators, primary screen, cell-based, HEK293, membrane potential dye. Short transient receptor potential channel 6 (Mus musculus), Q61143. B-score at 10 µM. AID 2550, 2010. actives 0.13% (n = 310,000). HEK293-TRPC6 membrane potential dye fluorescence; hits give high values;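 active = B-score of the integrated fluorescence ratio above library mean plus 3 SD, and starting fluorescence ratio within library mean plus 5 SD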;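 note: higher score means more depolarization so channel activation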
TRPC4 potent: positive allosteric modulators of TRPC4, primary screen, cell-based, mouse TRPC4beta, HEK293 mu-opioid, Fluo-4 calcium; Short transient receptor potential channel 4 (Mus musculus), Q9QUQ5; DAMGO EC20, Fluo-4 Ca2+ flux; hits give high values; B-score at 10 µM; actives 0.42% (n = 310,000); AID 2227, 2009;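 active = B-score of calcium response area above 5 SD of library B-scores, with initial fluorescence ratio within 5 SD of library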;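 note: B-score of integrated fluorescence ratio over time as area under calcium response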
TRPC6 inh: mouse TRPC6 channel inhibitors, primary screen, cell-based, HEK293, membrane potential dye. Short transient receptor potential channel 6 (Mus musculus), Q61143. ACh-evoked depolarization; hits give low values. B-score at 10 µM. actives 1.1% (n = 310,000). AID 2553, 2010;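 active = B-score under library mean minus 3 SD, initial fluorescence not abnormally high, positive integrated signal ratio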;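 note: B-score derived from integrated fluorescence ratio over the kinetic read; more negative B-score means stronger inhibition of depolarization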
* = called active by the depositor; i = inactive; ? = inconclusive; . = no result given. The list is not random: actives were taken first. Their share in the collection is about 2.5%.

SMILES	TRPC4 block	Pemphigus Ab inh	TRPC4 act	TRPC6 activator	TRPC4 potent	TRPC6 inh
O=C(COc1cc2oc(=O)c3c(c2cc1Cl)CCC3)Nc1cccnc1	i	77.4*	i	i	i	i
Cc1cccn2c(=O)c3cc(C#N)c(=NC(=O)c4ccccc4)n(Cc4ccco4)c3nc12	i	109.8	i	i	i	i
O=C(O)Cc1ccc(O)c(F)c1	i	67.8*	i	i	i	i
CCOC(=O)c1ccccc1NC(=O)c1ccc(F)cc1	i	89.3	i	i	i	i
CC(=O)Nc1ccc(C(=S)NCC2(N(C)C)CCCCC2)cc1	i	109.2	i	i	i	i
COc1ccccc1N1CCN(CCCNC(=O)Nc2ccccc2)CC1	-6*	100.0	i	i	i	i
Cc1ccc(C(=O)NNC(=S)NC(=O)c2ccc(Cl)cc2)cc1	i	102.0	222*	i	i	i
O=C(COc1ccc(S(=O)(=O)N2CCCC2)cc1[N+](=O)[O-])N1CCCC1	.	103.2	.	.	.	.
COc1ccc(NC(=O)C(=O)NCCC2CCCCN2S(=O)(=O)c2ccccc2)cc1 (configuration not stated)	i	100.5	i	i	i	i
CCC(/C=C1\Sc2ccc(OC)cc2N1CCO)=C\c1sc2ccc(OC)cc2[n+]1CCO	.	-40.3*	.	.	.	.
COCCCNC(=O)CCn1c(=O)c2ccccc2n(CC(=O)NCCC2=CCCCC2)c1=O	i	67.7*	i	i	i	i
CC(C)(Sc1cc(C(C)(C)C)c(O)c(C(C)(C)C)c1)Sc1cc(C(C)(C)C)c(O)c(C(C)(C)C)c1	i	86.6	83*	i	i	i
Cc1ccccc1N1C(=O)c2ccccc2C1O (configuration not stated)	i	94.1	i	i	i	i
C=CCN(C(=O)CCC(=O)Nc1cc(C)on1)C(C(=O)NC(C)(C)C)c1ccc(OC)cc1 (configuration not stated)	i	99.3	i	i	i	i
CCOC(=O)/C(=C(/C)N)C1CC(=O)NC1=O (configuration not stated)	.	102.8	.	.	.	.
CCOc1ccc(-n2c(C)c(C(C)=O)c3cc(O)ccc32)cc1	i	87.4	i	i	11*	i
COc1ccc(C2NCCc3c2[nH]c2ccccc32)cc1CN1CCc2cc(OC)c(OC)cc2C1C (configuration not stated)	-8*	96.0	47*	i	i	i
CCCCc1nc(N2CCOCC2)c(C#N)c2c1CCCC2	-6*	89.7	i	i	i	i
CC(C)(C)c1ccccc1OCCCCCn1ccnc1	i	104.9	i	i	42*	i
CC(C)c1ccc(NC(=O)CN2C(=O)COc3ccc(S(=O)(=O)N4CCOCC4)cc32)cc1	i	74.2*	i	i	i	i
CCC(CC)C(=O)N(c1ccc(F)cc1)C1C=CS(=O)(=O)C1 (configuration not stated)	i	82.9*	i	i	i	i
CN(C)C(CNc1ncnc2sc3c(c12)CCCCC3)c1ccco1 (configuration not stated)	i	95.8	76*	i	i	i
CCOc1ccc(N2C(=O)CNC2=S)cc1	i	113.2	i	i	i	i
COc1ccc(N2CCN(S(=O)(=O)c3ccc(C(=O)NC4CCCC4)cc3)CC2)cc1	i	75.0*	i	i	i	i
O=C(Nc1ccc(Cl)c(Cl)c1)c1ccc(Cl)c(Cl)c1	i	99.5	i	i	i	i
CC(C)Oc1ccc(C2CC(=O)N(c3ccccc3)C2=O)cc1 (configuration not stated)	i	98.8	i	i	i	i
Cc1c(C)n(C)c2ccc(C(=O)NCCCN3CCN(c4ccc(F)cc4)CC3)cc12	i	?	i	i	i	i
CCc1ccc(/C(C)=N/NC(=O)CNC(=O)/C=C/c2ccco2)cc1	i	64.2*	i	i	i	i
O=C(NCCN1C(=O)S/C(=C\c2cccc(Cl)c2Cl)C1=O)C1=COCCO1	i	106.5	i	i	i	i

Compound activity deposited in PubChem BioAssay by several laboratories.
